# High-throughput results as filed in PubChem.
# Shown are actives, neighbours in structure and some others; about 1.8% of the full set was active somewhere.
# NR2E3 ag-1: activates human photoreceptor nuclear receptor NR2E3; Q9Y5X4; GST-NR2E3/biotin-RetCOR TR-FRET, 1536-well; inhibition of corepressor binding, % at 4.78 µM; 0.12% of 320,000 active;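 active = percent inhibition above the cutoff of mean plus 3 SD of all tested compounds, set per screening campaign, cut at about 20% in these data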;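 note: 0% = DMSO wells and 100% = biotin wells as full block of FRET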
# Target sequence (Q9Y5X4 whole entry, looked up): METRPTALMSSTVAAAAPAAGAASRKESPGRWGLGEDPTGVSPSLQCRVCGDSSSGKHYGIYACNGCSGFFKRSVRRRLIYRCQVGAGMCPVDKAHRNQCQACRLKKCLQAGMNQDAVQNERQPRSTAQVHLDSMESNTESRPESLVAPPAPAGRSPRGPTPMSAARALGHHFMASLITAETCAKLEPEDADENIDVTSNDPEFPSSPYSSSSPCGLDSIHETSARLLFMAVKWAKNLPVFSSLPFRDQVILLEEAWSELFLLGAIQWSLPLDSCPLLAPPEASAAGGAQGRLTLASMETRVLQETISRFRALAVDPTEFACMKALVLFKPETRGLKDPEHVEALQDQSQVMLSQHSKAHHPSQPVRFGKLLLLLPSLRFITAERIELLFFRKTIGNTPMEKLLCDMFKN
#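 System: GST-tagged NR2E3 plus biotinylated RetCOR corepressor; Amount: 1.35 nM GST-tagged NR2E3 final; Dosing: single nominal compound dose of 4.8 µM; Schedule: 5 h incubation at 4 °C; Technique: TR-FRET with europium anti-GST and streptavidin-D2, 340 nm excitation; Controls: biotin wells as high control, 0.6% DMSO wells as low control.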
# PG9 Ab binder: small molecules binding HIV-1 gp120 antibody PG9; 0.43% of 360,000 active; TR-FRET gp120-PG9 antibody binding; inhibition, % at 6.7 µM; AID 624416; in the data active = inhibition above about 8.5%
# GalR3 antag: antagonists of human GalR3; O60755; HEK293 GalR3-CNG cAMP membrane potential fluorescence; galR3 body fused to GalR1 C-terminus; inhibition, % at 3 µM; 0.44% of 360,000 active;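 active = inhibition above the screen-wide average plus 3 SD, cut at about 13% in these data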;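 note: forskolin and galanin both at EC90 stimulate the cells; cAMP rise reported by CNG channel membrane potential dye signal; 0% = forskolin plus galanin with DMSO and 100% = forskolin alone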
# NR2E3 ag-2: agonists of human NR2E3 nuclear receptor; Q9Y5X4; CHO-S Gal4-NCOR/VP16-NR2E3 two-hybrid, luciferase; inhibition of corepressor binding, % at 3.98 µM; 0.35% of 360,000 active;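 active = inhibition above the mean of all tested compounds plus 3 SD, cut at about 70% in these data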;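 note: 0% = DMSO with NR2E3 transfected cells and 100% = cells lacking NR2E3 construct; higher means lower luciferase signal from less NR2E3 corepressor binding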
# NR1D1 modulator: modulators of human Rev-erb alpha DNA binding. P20393. Rev-erbα–FITC-DNA binding, fluorescence polarization, 90 min. activity, % at 10 µM. 0.79% of 370,000 active;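 active = activity above about 14%, limit read from the data; passing the limit was not always enough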;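 note: 0% = DMSO wells with 35 nM protein and 100% = DMSO wells with 750 nM protein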
# NR2E3 ag confirm: NR2E3 agonism confirmed in two-hybrid assay. inhibition, % at 3.98 µM. shares compounds with NR2E3 ag-2. 51% of 2,300 active. CHO-S mammalian two-hybrid NR2E3-NCOR, luciferase luminescence. AID 624378;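 active = average inhibition above a cutoff equal to the mean inhibition of all tested compounds plus one SD, cut at about 70% in these data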;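 note: 0% = DMSO in NR2E3 cells and 100% = DMSO in cells lacking NR2E3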
# VP16 counter: counter-screen for NR2E3 agonists: GAL4-VP16 reporter inhibitors; shares compounds with NR2E3 ag-2; CHO-S GAL4-VP16 luciferase reporter, luminescence; inhibition, % at 3.98 µM; 29% of 2,300 active; AID 624379;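 active = mean inhibition above a cutoff equal to the average over all tested compounds plus one standard deviation, cut at about 70% in these data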;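 note: luciferase from a UAS reporter driven by GAL4-VP16 transactivation; 0% = DMSO with VP16-transfected cells and 100% = DMSO with cells lacking VP16; higher means less reporter light so more repression of VP16 activity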
# * hit, by the source's call; / = not tested or not shown; ! = not confirmed by another sample.
SMILES,NR2E3 ag-1,PG9 Ab binder,GalR3 antag,NR2E3 ag-2,NR1D1 modulator,NR2E3 ag confirm,VP16 counter
C[C@@H]1CC[C@H]2[C@@H](C)C(=O)O[C@@H]3OC4(C)CC[C@@H]1[C@]32OO4,/,/,/,/,-6,/,/
C#CCN1CC(=O)N(COC(=O)C2C(C=C(C)C)C2(C)C)C1=O (centres undefined),/,/,/,/,12,/,/
CCC(=NCCOc1ccc(Cl)cc1)c1c(O)n(C)c(=O)n(C)c1=O,0,0,0,79*,-7,96*,83*
C#C[C@@H]1CC2C3CCC4=C[C@@H](OC(C)=O)CCC4C3CC[C@]2(C)[C@H]1OC(C)=O (some centres undefined),/,/,/,/,6,/,/
Cc1cc(O)c2c(c1)C(=O)C13C(=C2O)C(=O)[C@H]2[C@@H](O)[C@@H]1[C@H]1[C@H](O)[C@@H]3C(=O)C3=C(O)c4c(O)cc(C)cc4C(=O)C312 (some centres undefined),1,/,/,102*,/,/,/
C[C@@H]1O[C@@H](O[C@H]2C[C@@H](O)[C@]3(CO)[C@H]4[C@H](O)C[C@]5(C)[C@@H](C6COC(=O)C6)CC[C@]5(O)[C@@H]4CC[C@]3(O)C2)[C@H](O)[C@H](O)[C@H]1O (some centres undefined),5,0,22*,21,4,/,/
COC(=O)C1(N(C)c2ccccc2)CCN(Cc2ccccc2)CC1,/,/,/,/,0,/,/
S=P(c1ccccc1)(c1ccccc1)c1cnc2ccccn12,/,/,/,/,8,/,/
Cc1cccc(Cc2cnc[nH]2)c1C,/,/,/,/,-1,/,/
C[C@@H]1O[C@@H](O[C@@H]2C=C3CC[C@@H]4C(CC[C@]5(C)[C@@H](c6ccc(=O)oc6)CC[C@]45O)[C@@]3(C)CC2)[C@H](O)[C@H](O)[C@H]1O (some centres undefined),5,0,33*,-7,-4,/,/
COc1ccc2c(c1)[C@]13CCCC[C@H]1[C@H](C2)N(C)CC3,/,/,/,/,3,/,/
C=C1C(=O)O[C@@H]2C[C@@H](C)[C@@H]3C=CC(=O)[C@@]3(C)[C@@H](O)[C@H]12,8,-1,/,100*,2,99*,54
CC(=O)OC1C(O)C(C)OC(OC2C(OC(=O)C3CCC4C(C3)OC3(CC(OC(=O)/C=C/c5ccccc5)C(C)CO3)C43CO3)OC(C)C(O)C2OC(C)=O)C1O (centres undefined),/,1,-4,103*,4,99*,99*
CC(C)C(=O)c1cn(Cc2ccccc2C#N)c2ccccc12,2,0,-4,-26,6,/,/
CC(O)C1C=CC=CC(=O)OC2CC3OC4C5OC5(C)CCC4(COC(=O)C4OC4(C)C(O)CO1)C2(C)C31CO1 (centres undefined),/,0,-4,101*,-8,99*,97*
CCC1(OC(=O)CN)C(=O)OCc2c1cc1n(c2=O)Cc2cc3ccccc3nc2-1 (centres undefined),4,/,/,93*,/,94*,56
C[C@@H]1C[C@@H]([C@H](O)CC2CC(=O)NC(=O)C2)C(=O)[C@@H](C)C1,3,2,0,102*,1,100*,95*
COc1ccc(CC2NCC(O)C2OC(C)=O)cc1 (centres undefined),/,0,-3,105*,-7,99*,99*
N#CC1c2ccccc2-n2nncc2CN1C(=O)c1ccc([N+](=O)[O-])o1 (centres undefined),/,/,/,/,0,/,/
CC1OC(OC2CC(O)C3(CO)C4C(O)CC5(C)C(C6=CC(=O)OC6)CCC5(O)C4CCC3(O)C2)C(O)C(O)C1O (centres undefined),/,0,39*,16,8,/,/
C=C[C@H]1CN2CC[C@H]1C[C@@H]2[C@@H](OC(=O)OCC)c1ccnc2ccc(OC)cc12,/,/,/,/,-5,/,/
C[C@H]1CCC/C=C/[C@@H]2C[C@H](O)C[C@H]2[C@H](O)/C=C/C(=O)O1,5,-1,0,95*,-2,99*,65
CN1OC[C@@H]2CN3C4(C[C@@H]21)c1ccccc1C3(c1ccccc1)c1ccccc14,/,0,-8,/,-1,/,/
Cc1ccccc1CCC[C@H](CC1CCCCC1)CN(C)C(=O)Oc1ccccc1,/,/,/,/,4,/,/
CC[C@@H](O)C[C@H]1CCC[C@@]2(C[C@@H]3OC(=O)/C=C/[C@@](C)(O)[C@@H](O)[C@H](C)[C@@H](O)[C@H](OC4CCC(N(C)C)C(C)O4)[C@@H](O)[C@](C)(O)CCCCC/C=C/[C@@H]4CC(C)(C)O[C@@]4(O)C[C@H](O2)[C@H]3C)O1 (some centres undefined),/,-3,7,89*,-6,97*,87*
SMILES,NR2E3 ag-1,PG9 Ab binder,GalR3 antag,NR2E3 ag-2,NR1D1 modulator,NR2E3 ag confirm,VP16 counter
CC(=NNC(=S)N1CC2CCC(CC2)C1)c1nccs1,/,1,-3,96*,1,100*,85*
N#CC1c2ccccc2-n2nncc2CN1C(=O)c1cccnc1 (centres undefined),/,/,/,/,10,/,/
COC(=O)C1C(c2ccc(F)cc2)CC2CCC1N2C (centres undefined),/,1,-5,/,-2,/,/
NCCc1cc(O)c(O)cc1O,/,11*!,-4,-17,-28,/,/
CCC(=NCCc1c[nH]c2ccccc12)c1c(O)n(-c2ccc(C)cc2)c(=O)[nH]c1=O,3,-3,-2,-3,-2,/,/
C1=C(c2c[nH]c3ccccc23)CCN(Cc2ccccc2)C1,2,-1,-7,-19,1,/,/
Nc1ncnc2c1ccn2[C@@H]1O[C@H](CO)[C@@H](O)[C@H]1O,2,0,-6,100*,3,98*,89*
CC(=O)OCC1=C(C(=O)O)N2C(=O)[C@@H](NC(=O)CCCC(N)C(=O)O)C2SC1 (some centres undefined),/,/,/,/,8,/,/
C=CCN1CC[C@]23c4c5ccc(O)c4O[C@@H]2C(=O)CC[C@@]3(O)[C@H]1C5,/,/,/,/,-4,/,/
C[C@@H]1O[C@@H](O[C@@H]2C=C3CCC4C(CC[C@]5(C)[C@@H](c6ccc(=O)oc6)CC[C@]45O)[C@@]3(C)CC2)[C@H](O)[C@H](O)[C@H]1O (some centres undefined),2,0,16*,-43,-2,/,/
CC(=O)OC1C(=O)OCC23CCC4(C)OC4C2OC2CC(OC(=O)C=CC=CC(=O)OCCC1C)C3(C)C21CO1 (centres undefined),/,0,-1,102*,10,99*,99*
CC(=O)N1c2ccccc2C(c2ccccc2)=NCC1C(=O)NCc1ccccc1 (centres undefined),/,/,/,/,-3,/,/
CN(C)c1ccc(/C=C/c2cc[n+](C)c3ccccc23)cc1,/,-129,-5,61,7,77*,38
